Data on six compounds can be found in ChEMBL document CHEMBL2062366, “Synthesis and biological evaluation of purpurealidin E-derived marine sponge metabolites: aplysamine-2, aplyzanzine A, and suberedamines A and B” (2012).

In brackets after ≈: the same amount, converted by molar mass. Activity calls are given as the source filed them. The calls are words filed in the database; no cut-off is given here.

The assay has as its system Mycobacterium tuberculosis. Nature of the assay: Antimycobacterial activity against Mycobacterium bovis BCG after 2 weeks by spot culture growth inhibition assay. The class given is functional. Conditions: variant bovis BCG. In outline: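 BCG grown in rolling bottles in 7H9 + 10% ADC + 0.05% Tween 80 to midexponential phase, quality-checked by Ziehl−Neelsen staining. Culture diluted to 10³ cfu/mL; 10 μL spotted onto 7H10 agar + 10% OADC containing compound, 37 °C for 2 weeks. Controls: DMSO (negative), isoniazid (positive). MIC = lowest concentration with no growth.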

With `COc1ccc(C/C(=N\O)C(=O)NCCc2cc(Br)c(OCCCN(C)C)c(Br)c2)cc1Br`, 25 mg/L (≈ 38.4 µM) was the least that counted as inhibitory (336 h) (MIC).

For `CN(C)CCCOc1c(Br)cc(CCN)cc1Br`, the MIC result is “inactive”.

Under “336 h”, `CNC(Cc1cc(Br)c(OC)c(Br)c1)C(=O)NCCCOc1c(Br)cc(CCN(C)C)cc1Br.Cl` (stereo unspecified) [ANOMOIAN A] came in with an MIC of 25 mg/L.

Regarding `COc1c(Br)cc(C[C@@H](C(=O)NCCc2cc(Br)c(OCCCN(C)C)c(Br)c2)N(C)C)cc1Br` [APLYZANZINE A], the lowest concentration to inhibit growth (336 h) (MIC) was 25 mg/L (≈ 33.6 µM).

For `COc1ccc(C[C@H](N)C(=O)NCCc2cc(Br)c(OCCCN(C)C)c(Br)c2)cc1Br` [SUBEREDAMINE A], the lowest concentration to inhibit growth (336 h) (MIC) was 50 mg/L (≈ 78.6 µM).

For `CN[C@@H](Cc1ccc(OC)c(Br)c1)C(=O)NCCc1cc(Br)c(OCCCN(C)C)c(Br)c1` [SUBEREDAMINE B], 40 mg/L (≈ 61.5 µM) was the least that counted as inhibitory (336 h) (MIC).
